{"source": "paper PMC10413923", "about": "(Journal of Enzyme Inhibition and Medicinal Chemistry, 2023)", "assay_type_in_all_cases": "cell-based", "key": {"[1]": {"system": "HO-1 (HMOX1)", "test": "HO-1", "settings": "LPS-human macrophages, 48 h; 14b at EC50 (5.3 µmol/mL); qPCR", "outline": "(§1)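 LPS-stimulated human macrophages (inflammatory model) were exposed to test compound at 5.3 µmol/mL for 48 h. Akt and HMOX1 (HO-1) gene expression was measured alongside untreated LPS-macrophages as negative control and dexamethasone-treated macrophages as reference. Expression is reported as fold change relative to untreated macrophage cells.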"}, "[2]": {"system": "Akt", "test": "Akt gene expression by qPCR in LPS-human macrophages", "settings": "48 h, 14b at EC50 (5.3 µmol/mL)", "outline": "as §1"}, "[3]": {"system": "NF-kβ", "test": "NF-kβ level by ELISA in LPS-human macrophages", "settings": "14b at EC50 (5.3 µmol/mL), 48 h", "outline": "(§2)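 IL-6, IL-1β, TNF-α and NF-κB levels were measured in LPS-stimulated human macrophages exposed to test compound. Comparison groups were untreated LPS-macrophages as negative control and dexamethasone-treated macrophages as reference.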"}, "[4]": {"system": "IL-6", "test": "IL-6 level by ELISA in conditioned medium of LPS-human macrophages", "settings": "14b at EC50 (5.3 µmol/mL), 48 h", "outline": "as §2"}, "[5]": {"system": "TNF-α", "test": "TNF-α level by ELISA in conditioned medium of LPS-human macrophages", "settings": "14b at EC50 (5.3 µmol/mL), 48 h", "outline": "as §2"}, "[6]": {"system": "IL-1β", "test": "IL-1β level by ELISA in conditioned medium of LPS-human macrophages", "settings": "14b at EC50 (5.3 µmol/mL), 48 h", "outline": "as §2"}}, "data": [{"smiles": "C[C@@H]1C[C@H]2[C@@H]3CCC4=CC(=O)C=C[C@]4(C)[C@@]3(F)[C@@H](O)C[C@]2(C)[C@@]1(O)C(=O)CO", "note": "[Dexa, dexamethasone, reference compound]", "values": [{"measurement": "upregulation of HO-1 gene expression compared to untreated macrophage cells", "setting": "[1]", "value": 4.38, "unit": "fold"}, {"measurement": "increase in Akt gene expression relative to untreated macrophage cells", "setting": "[2]", "value": 3.2, "unit": "fold"}]}, {"smiles": "COc1ccc(C(C)=NNC(=O)COc2ccc3c(C)cc(=O)oc3c2C)cc1OC", "note": "[Compound 14b, 2–(4,8-Dimethyl-2-oxo-2H-chromen-7-yloxy)-N'-(1–(3,4-dimethoxyphenyl)ethylidene)acetohydrazide]", "values": [{"measurement": "NF-kβ modulation compared with Dexa (in words)", "setting": "[3]", "value": "comparable efficacy to Dexa"}, {"measurement": "reduction in NF-kβ level relative to untreated control cells", "setting": "[3]", "value": 2.31, "unit": "fold"}, {"measurement": "upregulation of HO-1 gene expression compared to untreated macrophage cells", "setting": "[1]", "value": 6.5, "unit": "fold"}, {"measurement": "reduction in IL-6 level relative to negative control cells", "setting": "[4]", "value": 1.41, "unit": "fold"}, {"measurement": "reduction in TNF-α level relative to untreated control cells", "setting": "[5]", "value": 1.19, "unit": "fold"}, {"measurement": "reduction in IL-1β level relative to untreated macrophage cells", "setting": "[6]", "value": 1.65, "unit": "fold"}]}]}
